{
  "source": "paper PMC5035373",
  "about": "(Diabetes Technology & Therapeutics, 2016)",
  "key": {"[1]": {"assay": "Insulin pharmacokinetics after ID", "type": "in vivo, human", "conditions": "for Insulin AUC 0–1 / Insulin AUC 0–1.5 / Insulin AUC 4–6: SD; for Cmax, median / Insulin AUC (360 min), median / Tmax, median: 0.2 U/kg", "how_it_was_run": "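Open-label randomized crossover in type 2 diabetics (30–70 y, BMI <35, HbA1c 6.5%–10%, drug-naive or metformin only). Insulin aspart 0.2 U/kg into right lower abdomen, intradermal via MicronJet or SC via pen, 4–14 days apart, fasting or pre-standard meal. Blood at −5 min, baseline, every 10 min to 2 h, then every 30 min to 6 h. Insulin measured by immunoassay; AUC, partial AUCs, AUCID/AUCSC derived.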"}, "[2]": {"tested_on": "patients with type 2 diabetes", "assay": "Safety and tolerability: adverse events, pain per visual analog scale", "type": "in vivo, human", "how_it_was_run": "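All enrolled patients were analysed for safety. Injection-site reactions, AEs and SAEs were recorded on study days and later visits, with their relation to the intervention. Insertion pain was rated on a visual analog scale and preference was surveyed. Intradermal vs SC tolerability was compared within subjects by Wilcoxon paired test.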"}, "[3]": {"conditions": "ID via MicronJet needle, all patients, n = 14"}, "[4]": {"conditions": "ID via MicronJet needle, before standard meal test, n = 3"}, "[5]": {"conditions": "SC conventional needle, all patients, n = 14"}, "[6]": {"conditions": "SC conventional needle, before standard meal test, n = 3"}, "[7]": {"conditions": "SC conventional needle, fasting, n = 11"}},
  "data": [
    {"substance": "Insulin aspart", "values": [
      {"measurement": "Insulin AUC 0–1", "setting": "[1]; ID MicronJet, 0–1 h, fasting population n = 11, mean ± SD", "value": "3695.2 ± 1593.3", "unit": "μU/mL/min"},
      {"measurement": "Insulin AUC 0–1.5", "setting": "[1]; ID MicronJet, 0–1.5 h, fasting population n = 11, mean ± SD", "value": "4912.0 ± 2154.6", "unit": "μU/mL/min"},
      {"measurement": "Insulin AUC 0–1.5", "setting": "[1]; ID MicronJet, 0–1.5 h postinjection, overall population n = 14, mean ± SD", "value": "5156.3 ± 1988.7", "unit": "μU/mL/min"},
      {"measurement": "Insulin AUC 4–6", "setting": "[1]; ID MicronJet, 4–6 h, fasting population n = 11, mean ± SD", "value": "2027.3 ± 946.5", "unit": "μU/mL/min"},
      {"measurement": "Insulin AUC 4–6", "setting": "[1]; ID MicronJet, 4–6 h postinjection, overall population n = 14, mean ± SD", "value": "2054.4 ± 857.7", "unit": "μU/mL/min"},
      {"measurement": "Cmax, median", "setting": "[1]; [3]", "value": 80, "unit": "μU/mL"},
      {"measurement": "Insulin AUC (360 min), median", "setting": "[1]; [3]", "value": 9913.75, "unit": "μU/mL/min"},
      {"measurement": "Tmax, median", "setting": "[1]; [3]", "value": 0.583, "unit": "h"},
      {"measurement": "Cmax, median", "setting": "[1]; [4]", "value": 95, "unit": "μU/mL"},
      {"measurement": "Insulin AUC (360 min), median", "setting": "[1]; [4]", "value": 12690, "unit": "μU/mL/min"},
      {"measurement": "Tmax, median", "setting": "[1]; [4]", "value": 0.833, "unit": "h"},
      {"measurement": "Cmax, median", "setting": "[1]; ID via MicronJet needle, fasting, n = 11", "value": 79, "unit": "μU/mL"},
      {"measurement": "Cmax, median", "setting": "[1]; [5]", "value": 55, "unit": "μU/mL"},
      {"measurement": "Insulin AUC (360 min), median", "setting": "[1]; [5]", "value": 10936.25, "unit": "μU/mL/min"},
      {"measurement": "Tmax, median", "setting": "[1]; [5]", "value": 1.46, "unit": "h"},
      {"measurement": "Cmax, median", "setting": "[1]; [6]", "value": 68, "unit": "μU/mL"},
      {"measurement": "Insulin AUC (360 min), median", "setting": "[1]; [6]", "value": 13960, "unit": "μU/mL/min"},
      {"measurement": "Tmax, median", "setting": "[1]; [6]", "value": 1.17, "unit": "h"},
      {"measurement": "Cmax, median", "setting": "[1]; [7]", "value": 54.5, "unit": "μU/mL"},
      {"measurement": "Insulin AUC (360 min), median", "setting": "[1]; [7]", "value": "10,407.5 μU/mL/min"},
      {"measurement": "Tmax, median", "setting": "[1]; SC via NovoPen conventional needle, fasting, n = 11, type 2 diabetes", "value": 1.5, "unit": "h"},
      {"measurement": "Insulin AUC 0–1", "setting": "[1]; SC, 0–1 h, fasting population n = 11, mean ± SD", "value": "2346.1 ± 609.7", "unit": "μU/mL/min"},
      {"measurement": "Insulin AUC 0–1", "setting": "[1]; SC, 0–1 h postinjection, overall population n = 14, mean ± SD, post hoc", "value": "2534.1 ± 737.1", "unit": "μU/mL/min"},
      {"measurement": "Insulin AUC 0–1.5", "setting": "[1]; SC, 0–1.5 h, fasting population n = 11, mean ± SD", "value": "3647.7 ± 904.0", "unit": "μU/mL/min"},
      {"measurement": "Insulin AUC 0–1.5", "setting": "[1]; SC, 0–1.5 h postinjection, overall population n = 14, mean ± SD", "value": "4035.4 ± 1255.9", "unit": "μU/mL/min"},
      {"measurement": "Insulin AUC 4–6", "setting": "[1]; SC, 4–6 h, fasting population n = 11, mean ± SD", "value": "2903.3 ± 1571.9", "unit": "μU/mL/min"},
      {"measurement": "Insulin AUC 4–6", "setting": "[1]; SC, 4–6 h postinjection, overall population n = 14, mean ± SD", "value": "2929.0 ± 1412.1", "unit": "μU/mL/min"},
      {"measurement": "Subjects experiencing AEs", "setting": "[2]; 17 patients in safety analysis, 5 AEs in total", "value": "3 of 17"},
      {"measurement": "Local AEs (injection site reactions)", "setting": "[2]; all 17 patients, ID and SC injections", "value": "No local AEs (injection site reactions) were reported"}
    ]}
  ]
}
